Measurements from different studies.
Each line is one published result; the experiments were not run side by side. Converted amounts (≈) assume the structure as drawn.
Organism: Candida albicans

Cc1cc(CC2CCCCC2)n(O)c(=O)c1
MIC80 (microbial growth; ATCC90028): 1.5 µM (≈ 0.332 µg/mL)

C=C1C(=O)O[C@@H](CCCCCCCCCCCCC)[C@@H]1C(=O)O
MIC (microbial growth; 28A): 64 µg/mL

O=C(NCc1ccc2c(c1)OCO2)c1ccc(Br)cc1F
MIC (microbial growth; ATCC10231; 72 h): > 200 µM

C[C@@H]1[C@H](O)[C@@H](C)/C=C/C=C/C=C/C=C/C=C/C=C/C=C/[C@H](O[C@@H]2O[C@H](C)[C@@H](O)[C@H](N)[C@@H]2O)C[C@@H]2O[C@](O)(C[C@@H](O)C[C@@H](O)[C@H](O)CC[C@@H](O)C[C@@H](O)CC(=O)O[C@H]1C)C[C@H](O)[C@H]2C(=O)O
IC50 (microbial growth; ATCC90028): 0.13 µg/mL (≈ 0.141 µM)

Cc1cc(Cc2ccc(Cl)cc2)n(O)c(=O)c1
MIC80 (microbial growth; ATCC90028): 1.7 µM (≈ 0.424 µg/mL)

OC(Cn1cncn1)(Cn1cncn1)c1ccc(F)cc1F
MFC (microbial killing): 40 µM (≈ 12.3 µg/mL)

COc1ccccc1Cc1cc(C)cc(=O)n1O
MIC80 (microbial growth; ATCC90028): 2.7 µM (≈ 0.662 µg/mL)

CCCCCOc1ccc(-c2cc(-c3ccc(C(=O)N[C@H]4C[C@@H](O)[C@@H](O)NC(=O)[C@@H]5[C@@H](O)[C@@H](C)CN5C(=O)[C@H]([C@H](O)CC(N)=O)NC(=O)[C@H]([C@H](O)[C@@H](O)c5ccc(O)c(OS(=O)(=O)O)c5)NC(=O)[C@@H]5C[C@@H](O)CN5C(=O)[C@H]([C@@H](C)O)NC4=O)cc3)no2)cc1
MIC50 (microbial growth): 0.01 µg/mL (≈ 0.00787 µM)

NOCC(=O)O
MIC (microbial growth; 28A): 1000 µg/mL
